In ChEMBL document CHEMBL5705889, “Novel mutant-selective EGFR kinase inhibitors against EGFR T790M” (Nature, 2009):
Calls of active or inactive are those of the source. The rule behind the calls is not given here.

Columns and labels:
[1] = AUC(0 to infinity) in mouse at 1 mg/kg, iv administered as single dose; type: ADME, organism-based; settings: in vivo
[2] = Drug concentration in mouse plasma at 1 mg/kg, iv administered as single dose and measured after 0.25 hrs; type: ADME, organism-based
Mus musculus [3] = assay: Invivo antitumor activity in transgenic mouse harboring EGFR del19/T790M mutant assessed as reduction in small residual nodules in tumor at 25 mg/kg administered via gavage for 2 weeks by H&E staining based analysis; type: functional, organism-based
How it was run: (§1)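 EGFR-TL (L858R/T790M) or exon19 deletion-T790M (TD) inducible bitransgenic mice dosed by oral gavage daily at 25 mg/kg; vehicle 10% 1-methyl-2-pyrrolidinone:90% PEG-300. Tumors followed by MRI; lung histology by standard protocols.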

Mus musculus [4] = assay: In vivo inhibition of EGFR phosphorylation in transgenic mouse harboring EGFR L858R/T790M mutant at 2.5 to 25 mg/kg administered as two doses separated by 16 hours by immunoblot analysis; type: functional, organism-based; settings: dose 2.5-25 mg/kg
[5] = biological target: Cyclin-G-associated kinase (Homo sapiens, UniProt O14976); assay: Binding affinity to GAK (unknown origin) assessed as dissociation constant
cells [6] = type: functional, cell-based; settings: Homo sapiens, Gefitinib-resistant PC9, 72 h
Mus musculus [7] = assay: Invivo antitumor activity in transgenic mouse harboring EGFR L858R/T790M mutant assessed as reduction in small residual nodules in tumor at 25 mg/kg administered via gavage for 2 weeks by H&E staining based analysis; type: functional, organism-based; how it was run: as §1
[8] = Drug concentration in mouse plasma at 1 mg/kg, iv administered as single dose and measured after 0.5 hrs; type: ADME, organism-based
[9] = C0 in mouse at 1 mg/kg, iv administered as single dose; type: ADME, organism-based; settings: in vivo
Mus musculus [10] = assay: In vivo antitumor activity in transgenic mouse harboring EGFR delE746_A750/T790M mutant assessed as increase in TUNEL positive cells at 25 mg/kg administered via gavage for 2 weeks by immunohistochemical analysis; type: functional, organism-based
How it was run: (§2)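 Transgenic EGFR T790M mutant mice were given daily gavage at 25mg/kg in 10% 1-methyl-2-pyrrolidinone:90% PEG-300 vehicle, alongside vehicle-alone controls. Tumor tissue was immunostained by standard protocols, and TUNEL-positive and Ki67-positive cells were counted.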

[11] = biological target: Serine/threonine-protein kinase PLK4 (Homo sapiens, UniProt O00444); assay: Binding affinity to PLK4 (unknown origin) assessed as dissociation constant
Mus musculus [12] = assay: In vivo inhibition of ERK1/2 phosphorylation in transgenic mouse harboring EGFR L858R/T790M mutant at 2.5 to 25 mg/kg administered as two doses separated by 16 hours by immunoblot analysis; type: functional, organism-based; settings: dose 2.5-25 mg/kg
How it was run: (§3)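 Transgenic mice gavaged with compound in 10% 1-methyl-2-pyrrolidinone:90% PEG-300 vehicle; phosphorylation assessed in tissue by immunoblotting per standard protocols.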

NCI-H3255 = assay: Antiproliferative activity against human NCI-H3255 cells harboring EGFR L858R mutant assessed as inhibition of cell growth incubated for 72 hrs by MTS assay; type: functional, cell-based; settings: NCI-H3255, 72 h
Focal adhesion kinase 1 = Focal adhesion kinase 1 (Homo sapiens, UniProt Q05397); assay: Binding affinity to FAK (unknown origin) assessed as dissociation constant
Mus musculus [13] = assay: Invivo antitumor activity in transgenic mouse harboring EGFR L858R/T790M mutant assessed as decrease in cellularity at 25 mg/kg administered via gavage for 2 weeks by H&E staining based analysis; type: functional, organism-based; how it was run: as §1
[14] = Toxicity in mouse harboring EGFR del E746_A750/T790M mutant assessed as effect on body weight at 25 mg/kg administered via gavage for 2 weeks; type: organism-based; settings: in vivo, po, 336 h
How it was run: (§4)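 Inducible bitransgenic tumor mice gavaged daily, 25 mg/kg, vehicle NMP (10% 1-methyl-2-pyrrolidinone, 90% PEG-300), compared against vehicle-treated mice; weight, serum creatine and total white blood cell count monitored during the study.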

[15] = AUC(0 to infinity) in mouse at 10 mg/kg, po administered as single dose; type: ADME, organism-based; settings: in vivo
[16] = biological target: RAC-alpha serine/threonine-protein kinase (Homo sapiens) (UniProt P31749); assay: Inhibition of AKT phosphorylation in human NCI-H1975 cells at 0.01 to 1 uM incubated for 16 hrs by immunoblot analysis; type: cell-based; settings: dose 0.01-1 µM
[17] = biological target: Cytoplasmic tyrosine-protein kinase BMX (Homo sapiens) (UniProt P51813); assay: Binding affinity to BMX (unknown origin)
[18] = AUC(0 to t) in mouse at 1 mg/kg, iv administered as single dose; type: ADME, organism-based; settings: in vivo
Mus musculus [19] = assay: Invivo antitumor activity in transgenic mouse harboring EGFR del19/T790M mutant assessed as reduction in nodule remnants in tumor at 25 mg/kg administered via gavage for 2 weeks by H&E staining based analysis; type: functional, organism-based; how it was run: as §1
Mus musculus [20] = assay: Invivo antitumor activity in transgenic mouse harboring EGFR del19/T790M mutant assessed as decrease in cellularity at 25 mg/kg administered via gavage for 2 weeks by H&E staining based analysis; type: functional, organism-based; how it was run: as §1
PC-9 = assay: cells; type: functional, cell-based; settings: Homo sapiens, PC-9, 72 h
cells [21] = type: functional, cell-based; settings: Homo sapiens, NCI-H1781, 72 h
[22] = Toxicity in mouse harboring EGFR del E746_A750/T790M mutant assessed as effect on total white blood cell count at 25 mg/kg administered via gavage for 2 weeks; type: organism-based; settings: in vivo, po, 336 h; how it was run: as §4
HCC827 = assay: cells; type: functional, cell-based; settings: Homo sapiens, HCC827, 72 h
[23] = Toxicity in mouse harboring EGFR del E746_A750/T790M mutant assessed as effect on serum creatine level at 25 mg/kg administered via gavage for 2 weeks; type: organism-based; settings: in vivo, po, 336 h; how it was run: as §4
[24] = Half-life in mouse at 1 mg/kg, iv administered as single dose; type: ADME, organism-based; settings: in vivo
Mus musculus [25] = assay: Invivo antitumor activity in transgenic mouse harboring EGFR L858R/T790M mutant assessed as remodelling/scarring at 25 mg/kg administered via gavage for 2 weeks by H&E staining based analysis; type: functional, organism-based; how it was run: as §1
[26] = Drug concentration in mouse plasma at 1 mg/kg, iv administered as single dose and measured after 1 hrs; type: ADME, organism-based
[27] = Drug concentration in mouse plasma at 10 mg/kg, po administered as single dose and measured after 0.25 hrs; type: ADME, organism-based
Mus musculus [28] = assay: In vivo antitumor activity in transgenic mouse harboring EGFR delE746_A750/T790M mutant assessed as decrease in Ki67 positive cells at 25 mg/kg administered via gavage for 2 weeks by immunohistochemical analysis; type: functional, organism-based; how it was run: as §2
[29] = Drug concentration in mouse plasma at 10 mg/kg, po administered as single dose and measured after 4 hrs; type: ADME, organism-based
Mus musculus [30] = assay: In vivo inhibition of ERK1/2 phosphorylation in transgenic mouse harboring EGFR del E746_A750/T790M mutant at 2.5 to 25 mg/kg administered as two doses separated by 16 hours by immunoblot analysis; type: functional, organism-based; settings: dose 2.5-25 mg/kg; how it was run: as §3
BaF3 = assay: cells; type: functional, cell-based; settings: Mus musculus, BaF3, 72 h

Chain of Cyclin-G-associated kinase (O14976 whole entry): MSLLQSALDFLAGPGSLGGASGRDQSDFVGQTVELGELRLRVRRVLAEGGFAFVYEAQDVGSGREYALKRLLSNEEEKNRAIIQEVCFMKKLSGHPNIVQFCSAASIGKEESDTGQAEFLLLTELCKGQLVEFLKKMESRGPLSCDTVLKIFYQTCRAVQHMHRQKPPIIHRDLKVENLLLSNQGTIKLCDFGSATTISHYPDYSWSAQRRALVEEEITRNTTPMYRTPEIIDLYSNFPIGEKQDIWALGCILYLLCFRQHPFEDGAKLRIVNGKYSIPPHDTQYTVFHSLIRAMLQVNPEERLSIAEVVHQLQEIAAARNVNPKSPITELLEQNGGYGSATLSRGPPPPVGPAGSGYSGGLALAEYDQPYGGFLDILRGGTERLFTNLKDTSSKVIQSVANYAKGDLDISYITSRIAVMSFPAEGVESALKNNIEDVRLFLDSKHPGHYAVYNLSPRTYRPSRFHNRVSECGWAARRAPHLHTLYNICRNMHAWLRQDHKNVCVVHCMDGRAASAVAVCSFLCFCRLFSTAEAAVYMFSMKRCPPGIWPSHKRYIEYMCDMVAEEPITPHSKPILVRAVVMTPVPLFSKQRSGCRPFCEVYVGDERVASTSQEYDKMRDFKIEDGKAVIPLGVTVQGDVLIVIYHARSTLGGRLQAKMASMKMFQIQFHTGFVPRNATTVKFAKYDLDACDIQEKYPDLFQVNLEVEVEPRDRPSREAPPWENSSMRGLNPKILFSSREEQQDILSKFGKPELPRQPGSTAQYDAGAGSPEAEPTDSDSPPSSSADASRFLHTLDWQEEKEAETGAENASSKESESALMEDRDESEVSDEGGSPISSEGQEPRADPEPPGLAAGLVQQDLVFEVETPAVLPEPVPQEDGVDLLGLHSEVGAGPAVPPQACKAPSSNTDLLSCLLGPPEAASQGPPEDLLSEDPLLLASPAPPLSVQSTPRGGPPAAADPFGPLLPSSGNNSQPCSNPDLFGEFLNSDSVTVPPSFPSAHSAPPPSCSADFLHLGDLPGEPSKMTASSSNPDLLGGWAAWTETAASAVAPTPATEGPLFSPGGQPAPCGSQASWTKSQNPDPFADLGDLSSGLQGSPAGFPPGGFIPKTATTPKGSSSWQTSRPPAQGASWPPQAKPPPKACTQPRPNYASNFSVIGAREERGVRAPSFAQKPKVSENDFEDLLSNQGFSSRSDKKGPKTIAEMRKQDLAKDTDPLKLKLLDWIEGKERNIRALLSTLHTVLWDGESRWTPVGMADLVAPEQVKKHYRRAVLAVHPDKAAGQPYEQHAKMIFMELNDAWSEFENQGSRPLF
Chain of Serine/threonine-protein kinase PLK4 (O00444 whole entry): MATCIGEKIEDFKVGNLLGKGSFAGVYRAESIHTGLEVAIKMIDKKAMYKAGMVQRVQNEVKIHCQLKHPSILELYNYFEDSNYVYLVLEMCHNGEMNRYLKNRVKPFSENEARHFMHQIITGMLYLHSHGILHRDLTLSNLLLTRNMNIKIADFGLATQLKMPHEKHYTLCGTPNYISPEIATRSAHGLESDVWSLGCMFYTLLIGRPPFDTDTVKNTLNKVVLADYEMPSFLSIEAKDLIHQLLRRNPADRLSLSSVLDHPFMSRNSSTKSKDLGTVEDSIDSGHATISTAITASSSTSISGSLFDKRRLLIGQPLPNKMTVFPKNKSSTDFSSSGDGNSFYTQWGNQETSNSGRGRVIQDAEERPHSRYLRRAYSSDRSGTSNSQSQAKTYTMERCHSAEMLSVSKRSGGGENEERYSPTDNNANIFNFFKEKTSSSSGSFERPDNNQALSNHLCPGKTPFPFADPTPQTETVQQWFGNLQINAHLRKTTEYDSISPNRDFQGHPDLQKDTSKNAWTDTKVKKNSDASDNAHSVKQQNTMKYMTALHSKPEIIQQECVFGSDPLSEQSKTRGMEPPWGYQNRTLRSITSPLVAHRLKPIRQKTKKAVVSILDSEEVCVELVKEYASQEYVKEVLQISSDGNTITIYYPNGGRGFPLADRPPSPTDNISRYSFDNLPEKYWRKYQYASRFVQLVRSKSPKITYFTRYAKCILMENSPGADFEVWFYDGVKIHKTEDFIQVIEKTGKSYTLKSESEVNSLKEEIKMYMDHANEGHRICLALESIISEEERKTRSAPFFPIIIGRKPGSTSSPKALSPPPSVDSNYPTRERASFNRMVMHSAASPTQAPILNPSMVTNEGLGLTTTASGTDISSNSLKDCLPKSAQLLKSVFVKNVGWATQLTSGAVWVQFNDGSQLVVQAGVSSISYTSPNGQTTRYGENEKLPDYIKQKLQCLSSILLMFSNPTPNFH
Chain of Cytoplasmic tyrosine-protein kinase BMX (Homo sapiens) (P51813 whole entry): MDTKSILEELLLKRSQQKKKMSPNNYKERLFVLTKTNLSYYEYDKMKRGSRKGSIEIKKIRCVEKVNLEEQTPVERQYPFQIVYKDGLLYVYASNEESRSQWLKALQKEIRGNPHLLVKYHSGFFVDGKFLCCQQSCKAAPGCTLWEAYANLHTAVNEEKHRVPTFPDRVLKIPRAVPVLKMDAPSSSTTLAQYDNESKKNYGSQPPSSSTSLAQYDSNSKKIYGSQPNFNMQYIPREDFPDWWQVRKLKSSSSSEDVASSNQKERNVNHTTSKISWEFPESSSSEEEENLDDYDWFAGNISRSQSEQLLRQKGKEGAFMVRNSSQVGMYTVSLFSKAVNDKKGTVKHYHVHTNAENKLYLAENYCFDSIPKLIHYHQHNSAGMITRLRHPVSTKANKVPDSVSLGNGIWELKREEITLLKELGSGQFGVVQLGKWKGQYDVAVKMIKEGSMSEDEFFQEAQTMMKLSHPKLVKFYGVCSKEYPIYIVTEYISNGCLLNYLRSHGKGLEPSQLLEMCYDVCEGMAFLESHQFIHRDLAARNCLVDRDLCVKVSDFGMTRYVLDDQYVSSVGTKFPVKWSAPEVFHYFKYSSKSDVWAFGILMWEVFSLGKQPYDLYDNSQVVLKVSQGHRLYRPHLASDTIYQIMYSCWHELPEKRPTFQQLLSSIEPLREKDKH
Chain of Focal adhesion kinase 1 (Q05397 whole entry): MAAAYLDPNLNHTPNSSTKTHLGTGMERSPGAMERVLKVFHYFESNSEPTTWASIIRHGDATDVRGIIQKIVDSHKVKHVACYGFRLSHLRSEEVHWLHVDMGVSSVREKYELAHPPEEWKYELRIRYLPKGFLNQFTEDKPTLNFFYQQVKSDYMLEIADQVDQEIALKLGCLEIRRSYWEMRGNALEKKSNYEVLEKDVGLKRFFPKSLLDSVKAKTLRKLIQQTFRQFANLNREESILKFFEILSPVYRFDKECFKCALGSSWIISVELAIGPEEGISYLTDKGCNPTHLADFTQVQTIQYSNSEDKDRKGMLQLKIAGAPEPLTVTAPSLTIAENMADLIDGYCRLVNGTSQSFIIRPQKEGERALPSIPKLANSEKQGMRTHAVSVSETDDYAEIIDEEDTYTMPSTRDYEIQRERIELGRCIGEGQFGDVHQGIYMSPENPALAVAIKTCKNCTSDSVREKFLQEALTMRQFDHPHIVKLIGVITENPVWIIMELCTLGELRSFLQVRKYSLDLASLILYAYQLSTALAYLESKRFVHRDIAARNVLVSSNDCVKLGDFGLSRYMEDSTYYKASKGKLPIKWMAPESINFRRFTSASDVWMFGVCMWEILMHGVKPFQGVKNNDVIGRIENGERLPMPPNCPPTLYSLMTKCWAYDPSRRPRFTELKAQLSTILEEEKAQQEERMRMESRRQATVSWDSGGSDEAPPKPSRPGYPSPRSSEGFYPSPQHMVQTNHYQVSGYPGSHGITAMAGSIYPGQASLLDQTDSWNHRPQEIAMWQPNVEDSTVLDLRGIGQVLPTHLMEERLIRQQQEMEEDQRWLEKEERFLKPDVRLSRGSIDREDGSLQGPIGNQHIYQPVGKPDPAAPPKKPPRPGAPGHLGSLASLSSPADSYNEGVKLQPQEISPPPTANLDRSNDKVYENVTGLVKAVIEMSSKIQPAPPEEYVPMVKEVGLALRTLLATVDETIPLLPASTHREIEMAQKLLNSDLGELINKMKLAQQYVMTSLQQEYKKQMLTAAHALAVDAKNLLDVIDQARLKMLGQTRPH
Chain of RAC-alpha serine/threonine-protein kinase (Homo sapiens) (P31749 whole entry): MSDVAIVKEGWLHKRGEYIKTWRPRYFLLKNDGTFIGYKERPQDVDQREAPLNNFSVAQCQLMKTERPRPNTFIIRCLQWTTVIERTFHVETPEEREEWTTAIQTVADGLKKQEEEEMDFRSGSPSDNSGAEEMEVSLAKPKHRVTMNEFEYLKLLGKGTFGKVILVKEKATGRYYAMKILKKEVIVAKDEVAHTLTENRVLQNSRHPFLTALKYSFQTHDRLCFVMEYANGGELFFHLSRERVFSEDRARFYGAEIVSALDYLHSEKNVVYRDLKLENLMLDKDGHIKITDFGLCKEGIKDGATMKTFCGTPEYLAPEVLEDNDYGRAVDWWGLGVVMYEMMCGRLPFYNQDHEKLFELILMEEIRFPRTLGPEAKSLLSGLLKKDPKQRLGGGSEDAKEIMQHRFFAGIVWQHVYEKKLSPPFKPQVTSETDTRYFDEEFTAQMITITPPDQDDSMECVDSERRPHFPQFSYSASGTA

- AUC(0-inf) [1]: 976 ng·h/mL
- concentration at 0.25 h [2]: 627 ng/mL
- Kd [5]: 91 nM
- IC50 (cells [6]): 47 nM
- concentration at 0.5 h [8]: 451 ng/mL
- C0 [9]: 1480 ng/mL
- Kd [11]: 100 nM
- IC50 (NCI-H3255): 89 nM
- Kd (Focal adhesion kinase 1): 78 nM
- AUC(0-inf) [15]: 2400 ng·h/mL
- inhibition [16]: Active
- Activity [17]: inactive
- AUC(0-t) [18]: 956 ng·h/mL
- IC50 (PC-9): 36 nM
- IC50 (cells [21]): 1510 nM
- IC50 (HCC827): 5 nM
- half-life [24]: 1.76 h
- concentration at 1 h [26]: 228 ng/mL
- concentration at 0.25 h [27]: 429 ng/mL
- concentration at 4 h [29]: 214 ng/mL
- IC50 (BaF3): 157 nM
SMILES: C=CC(=O)Nc1cccc(Oc2nc(Nc3ccc(N4CCN(C)CC4)cc3OC)ncc2Cl)c1
- Activity (Mus musculus [3]): Active
- inhibition (Mus musculus [4]): Active
- Activity (Mus musculus [7]): Active
- Activity (Mus musculus [10]): Active
- inhibition (Mus musculus [12]): Active
- Activity (Mus musculus [13]): Active
- Activity [14]: Non-Toxic
- Activity (Mus musculus [19]): Active
- Activity (Mus musculus [20]): Active
- Activity [22]: Non-Toxic
- Activity [23]: Non-Toxic
- Activity (Mus musculus [25]): Active
- Activity (Mus musculus [28]): Active
- inhibition (Mus musculus [30]): Active
